Active and inactive are the calls of the source. The calls are words filed in the database; no cut-off is given here.
Experiments:
Trypanosoma cruzi [1] = assay: Antitrypanosomal activity against Trypanosoma cruzi trypomastigotes in cardiomyocytes; format: functional, organism-based
Procedure, shortened: (§1)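 Trypomastigotes (10^6) were pre-exposed for 30 min to inhibitor in DMSO (1–50 μM) or DMSO control. They then infected rat cardiomyocyte monolayers in triplicate at 10 parasites/cell for 2 h. Unbound parasites were removed and cells were grown in DMEM/10% FBS for 72 h. Parasites per 200 cells and % infection were counted on Giemsa-stained monolayers. Results are mean ± SD, with Student t test.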

Trypanosoma cruzi [2] = assay: Antitrypanosomal activity against Trypanosoma cruzi amastigotes in cardiomyocytes; format: functional; procedure, shortened: as §1
Trypanosoma cruzi [3] = assay: Antitrypanosomal activity against Trypanosoma cruzi trypomastigote in cardiomyocytes assessed as decrease in intracellular parasites at 20 uM after 72 hrs; format: functional, organism-based; procedure, shortened: as §1
[4] = molecular target: Sterol 14-alpha demethylase (Trypanosoma cruzi (strain CL Brener), UniProt Q7Z1V1); assay: Binding affinity to Trypanosoma cruzi CYP51 expressed in Escherichia coli by spectral titration
Sterol 14-alpha demethylase, sequence (Q7Z1V1 whole entry): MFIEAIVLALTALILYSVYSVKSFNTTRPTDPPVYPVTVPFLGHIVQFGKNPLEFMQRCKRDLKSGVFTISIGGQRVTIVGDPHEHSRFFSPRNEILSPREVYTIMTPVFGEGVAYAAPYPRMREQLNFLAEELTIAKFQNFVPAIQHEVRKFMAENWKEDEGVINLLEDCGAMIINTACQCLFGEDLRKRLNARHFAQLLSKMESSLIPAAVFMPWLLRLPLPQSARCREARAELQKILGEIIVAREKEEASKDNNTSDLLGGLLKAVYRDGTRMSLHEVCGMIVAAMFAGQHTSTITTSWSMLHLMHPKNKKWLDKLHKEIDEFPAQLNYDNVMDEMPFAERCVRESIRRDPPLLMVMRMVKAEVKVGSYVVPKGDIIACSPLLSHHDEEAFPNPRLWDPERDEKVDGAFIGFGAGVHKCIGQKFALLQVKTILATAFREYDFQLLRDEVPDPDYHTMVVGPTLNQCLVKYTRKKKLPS

Trypanosoma cruzi [5] = assay: Antitrypanosomal activity against Trypanosoma cruzi trypomastigotes in cardiomyocytes at 10 uM after 72 hrs; format: functional, organism-based; procedure, shortened: as §1
[6] = molecular target: Sterol 14-alpha demethylase (Trypanosoma cruzi (strain CL Brener)) (UniProt Q7Z1V1); assay: Inhibitory potency at Trypanosoma cruzi CYP51 assessed as molar ratio of drug to enzyme required to slow down the reaction twofold at 1 uM enzyme concentration
Sterol 14-alpha demethylase (Trypanosoma cruzi (strain CL Brener)), sequence (Q7Z1V1 whole entry, looked up): as the sequence (Q7Z1V1 whole entry) above
Procedure, shortened: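 Reconstituted with T. brucei CPR and DLPC (TCCYP51:CPR:DLPC 1:2:50). Final mix: 1 μM TCCYP51, 50 μM [3H]-MDL in MOPS pH 7.4 with KCl, MgCl2, glycerol and an isocitrate/isocitrate dehydrogenase system. Inhibitors 1–100 μM, 5 min preincubation at 37°C, started with NADPH. Sterols by reverse-phase radio-HPLC. I/E2 is the inhibitor/enzyme molar ratio halving the initial rate.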

[7] = molecular target: T1, Prostaglandin G/H synthase 2 (Mus musculus) (UniProt Q05769); assay: Inhibitory potency at mouse COX2 assessed as molar ratio of drug to enzyme required to slow down the reaction twofold at 0.1 uM enzyme concentration
T1 sequence (whole entry): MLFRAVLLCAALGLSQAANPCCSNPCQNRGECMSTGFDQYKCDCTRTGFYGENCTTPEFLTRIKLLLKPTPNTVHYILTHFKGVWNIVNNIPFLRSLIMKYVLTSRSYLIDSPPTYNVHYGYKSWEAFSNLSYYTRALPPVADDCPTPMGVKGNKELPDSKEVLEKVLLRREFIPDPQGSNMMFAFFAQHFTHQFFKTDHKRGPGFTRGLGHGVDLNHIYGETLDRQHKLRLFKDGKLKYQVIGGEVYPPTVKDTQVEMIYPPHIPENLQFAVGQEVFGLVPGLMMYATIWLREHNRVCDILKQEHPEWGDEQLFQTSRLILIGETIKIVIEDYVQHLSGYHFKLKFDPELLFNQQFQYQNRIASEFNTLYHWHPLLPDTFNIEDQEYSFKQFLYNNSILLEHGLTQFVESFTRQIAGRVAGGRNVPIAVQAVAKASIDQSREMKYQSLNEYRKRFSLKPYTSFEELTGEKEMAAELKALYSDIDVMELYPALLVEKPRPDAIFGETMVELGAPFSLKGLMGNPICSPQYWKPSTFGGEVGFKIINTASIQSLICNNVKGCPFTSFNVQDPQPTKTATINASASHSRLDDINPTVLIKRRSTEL
Procedure, shortened: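 Mouse cyclooxygenase-2 at 100 nM final concentration. Potency is expressed as the inhibitor/enzyme molar ratio giving a two-fold decrease in the initial rate of catalysis (I/E2).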

Trypanosoma cruzi [8] = assay: Antitrypanosomal activity against Trypanosoma cruzi epimastigotes assessed as blocking of cellular sterol composition at 50 uM after 24 hrs

For `CC1CCC(C(=O)NC(Cc2c[nH]c3ccccc23)C(=O)Nc2ccncc2)CC1` (stereo unspecified), the Activity (Trypanosoma cruzi [1]) was “Dose-dependent effect” and the Activity (Trypanosoma cruzi [2]) was “Dose-dependent effect”.
For `COc1ccc2c(c1)c(CC(=O)NCCc1cccc(Cl)c1)c(C)n2C(=O)c1ccc(Cl)cc1`, the Activity (Trypanosoma cruzi [3]) was “Active”, the Kd [4] was 360 nM and the Activity (Trypanosoma cruzi [5]) was “Active”. It also gave a Ratio [6] of less than 1 and a Ratio [7] of less than 1.
In the case of `CCC(C(=O)Nc1ccncc1)c1ccccc1` (stereo unspecified), the Kd [4] is reported as 440 nM and the Ratio [6] is reported as 10.
`COc1ccc2c(c1)c(CC(=O)NCc1ccncc1)c(C)n2C(=O)c1ccc(Cl)cc1` showed a Kd [4] of 540 nM, a Ratio [6] of 10 and a Ratio [7] of 10.
For `COc1ccc2c(c1)c(CC(=O)NCCc1cccnc1)c(C)n2C(=O)c1ccc(Cl)cc1`, the Activity (Trypanosoma cruzi [1]) was “Dose-dependent effect”, the EC50 (Trypanosoma cruzi [2]; read-out: ED50 (the source's name)) was less than 1000 nM and the Kd [4] was 2310 nM. The Ratio [6] was 6.3 and the Activity (Trypanosoma cruzi [8]) was “Active”.
For `COc1ccc2c(c1)c(CC(=O)Nc1ccccn1)c(C)n2C(=O)c1ccc(Cl)cc1`, the Kd [4] was 3300 nM, the Ratio [6] was 11 and the Ratio [7] was 2.1.
In the case of `O=C(Nc1ccncc1)C1c2ccccc2Oc2ccccc21`, the Kd [4] is reported as 750 nM and the Ratio [6] is reported as 14.
`COc1ccc2c(c1)c(CC(=O)NCc1ccc(C(F)(F)F)nc1)c(C)n2C(=O)c1ccc(Cl)cc1` was tested, and the Ratio [6] was 7.7 and the Ratio [7] was less than 1.
Compound `COc1ccc2c(c1)c(CC(=O)Nc1cccnc1)c(C)n2C(=O)c1ccc(Cl)cc1` has a Kd [4] of 290 nM, a Ratio [6] of 9.1 and a Ratio [7] of 2.1.
`COc1ccc2c(c1)c(CC(=O)NCC(C)c1ccccc1)c(C)n2C(=O)c1ccc(Cl)cc1` (stereo unspecified) was tested, and the Activity (Trypanosoma cruzi [3]) was “Active”, the Kd [4] was 150 nM and the Activity (Trypanosoma cruzi [5]) was “Active”. The Ratio [6] was less than 1 and the Ratio [7] was greater than 40.
`COc1ccc2c(c1)c(CC(=O)NC(C)c1ccncc1)c(C)n2C(=O)c1ccc(Cl)cc1` (stereo unspecified) was tested, and the Kd [4] was 370 nM, the Ratio [6] was 8.5 and the Ratio [7] was 1.7.
`COc1ccc2c(c1)c(CC(=O)NCc1ccc(Cl)nc1)c(C)n2C(=O)c1ccc(Cl)cc1` was tested, and the Activity (Trypanosoma cruzi [1]) was “Dose-dependent effect”, the Activity (Trypanosoma cruzi [2]) was “Dose-dependent effect” and the Ratio [6] was 4.2. The Ratio [7] was less than 1.
`COc1ccc2c(c1)c(CC(=O)NCc1ccccn1)c(C)n2C(=O)c1ccc(Cl)cc1` was tested, and the Activity (Trypanosoma cruzi [1]) was “Dose-dependent effect”, the Activity (Trypanosoma cruzi [2]) was “Dose-dependent effect” and the Kd [4] was 7600 nM. It also gave a Ratio [6] of 13 and a Ratio [7] greater than 10.
`COc1ccc2c(c1)c(CC(=O)Nc1ncccn1)c(C)n2C(=O)c1ccc(Cl)cc1` was tested, and the Ratio [6] was 15 and the Ratio [7] was 3.6.
